Measurements taken from ChEMBL document CHEMBL4393740, “Preparation and biological evaluation of soluble tetrapeptide epoxyketone proteasome inhibitors” (Bioorg Med Chem, 2019).

Columns and labels:
U-266 = test: Cytotoxicity against human U266B1 cells assessed as cell viability measured after 72 hrs by celltiter96 aqueous cell proliferation assay; assay type: functional, cell-based; settings: U-266, 72 h
Procedure, shortened: (§1)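 Suspension cells in log phase plated at 5000 (RPMI8226) or 10000 (U266B1) cells per well. Viability read after 72 h by MTS-type CellTiter 96 AQueous One assay on a plate reader. IC50 reported, three repeats.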

RPMI-8226 = test: Cytotoxicity against human RPMI8226 cells assessed as cell viability measured after 72 hrs by celltiter96 aqueous cell proliferation assay; assay type: functional, cell-based; settings: RPMI-8226, 72 h; procedure, shortened: as §1
[1] = target: T1, Proteasome Macropain subunit MB1 (Homo sapiens, UniProt P28074); test: Inhibition of human chymotrypsin-like activity of 20S proteasome using Suc-LLVY-AMC as substrate pre-incubated for 10 mins followed by substrate addition and measured after 1 hr by spectrofluorimetry
T1 sequence (P28074 whole entry): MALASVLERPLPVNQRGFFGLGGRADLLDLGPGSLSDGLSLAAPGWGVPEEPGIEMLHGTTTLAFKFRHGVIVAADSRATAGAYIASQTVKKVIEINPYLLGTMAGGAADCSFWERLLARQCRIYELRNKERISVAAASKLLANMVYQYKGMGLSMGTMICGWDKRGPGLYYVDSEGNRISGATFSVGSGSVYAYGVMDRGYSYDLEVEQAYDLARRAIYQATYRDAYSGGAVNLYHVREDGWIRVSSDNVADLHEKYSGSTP

| SMILES | IC50 ([1]; read-out: IC50) | other results |
| --- | --- | --- |
| CC(C)C[C@H](NC(=O)[C@H](CCc1ccccc1)NC(=O)CN1CCOCC1)C(=O)N[C@@H](Cc1cc2ccccc2s1)C(=O)N[C@@H](CC(C)C)C(=O)[C@@]1(C)CO1 | 37.5 nM | IC50 (U-266): 80.5 nM; IC50 (RPMI-8226): 86.6 nM |
| CC(C)C[C@H](NC(=O)[C@H](Cc1cscn1)NC(=O)c1cnccn1)C(=O)N[C@@H](Cc1ccccc1)C(=O)N[C@@H](CC(C)C)C(=O)[C@@]1(C)CO1 | 38.8 nM | – |
| CCCC[C@H](NC(=O)[C@H](CC(C)C)NC(=O)[C@H](CCc1ccccc1)NC(=O)CN1CCOCC1)C(=O)N[C@@H](CC(C)C)C(=O)[C@@]1(C)CO1 | 162 nM | – |
| CC(C)C[C@H](NC(=O)[C@H](Cc1cscn1)NC(=O)c1cc(Cl)ccc1Cl)C(=O)N[C@@H](Cc1ccccc1)C(=O)N[C@@H](CC(C)C)C(=O)[C@@]1(C)CO1 | 64.8 nM | – |
| Cc1cc(C(=O)N[C@@H](CCc2ccccc2)C(=O)N[C@H](C(=O)N[C@@H](Cc2ccccc2)C(=O)N[C@@H](CC(C)C)C(=O)[C@@]2(C)CO2)C2CC2)no1 | 32 nM | – |
| Cc1cc(C(=O)N[C@@H](CCc2ccccc2)C(=O)N[C@@H](Cc2cscn2)C(=O)N[C@@H](Cc2ccccc2)C(=O)N[C@@H](CC(C)C)C(=O)[C@@]2(C)CO2)no1 | – | IC50 [1]: Not Active |
| Cc1cc(C(=O)NCC(=O)N[C@@H](CC(C)C)C(=O)N[C@@H](Cc2ccccc2)C(=O)N[C@@H](CC(C)C)C(=O)[C@@]2(C)CO2)no1 | 56.5 nM | – |
| Cc1cc(C(=O)N[C@H](C(=O)N[C@@H](CC(C)C)C(=O)N[C@@H](Cc2ccccc2)C(=O)N[C@@H](CC(C)C)C(=O)[C@@]2(C)CO2)C2CC2)no1 | 43.1 nM | – |
| CC(C)C[C@H](NC(=O)[C@H](CCc1ccccc1)NC(=O)CN1CCOCC1)C(=O)N[C@@H](Cc1ccccc1)C(=O)N[C@@H](Cc1ccccc1)C(=O)[C@@]1(C)CO1 | 140 nM | – |
| Cc1cc(C(=O)N[C@@H](CCc2ccccc2)C(=O)N[C@H](C(=O)N[C@@H](Cc2ccccc2)C(=O)N[C@@H](CC(C)C)C(=O)[C@@]2(C)CO2)C2CCCCC2)no1 | 30.8 nM | IC50 (U-266): 23.2 nM; IC50 (RPMI-8226): 14.7 nM |
| Cc1cc(C(=O)N[C@@H](Cc2ccccn2)C(=O)N[C@@H](CC(C)C)C(=O)N[C@@H](Cc2ccccc2)C(=O)N[C@@H](CC(C)C)C(=O)[C@@]2(C)CO2)no1 | 60.7 nM | – |
| Cc1cc(C(=O)N[C@@H](Cc2cscn2)C(=O)N[C@@H](CC(C)C)C(=O)N[C@@H](Cc2ccccc2)C(=O)N[C@@H](CC(C)C)C(=O)[C@@]2(C)CO2)no1 | 20.6 nM | – |
| CC(C)C[C@H](NC(=O)[C@H](CCc1ccccc1)NC(=O)CN1CCOCC1)C(=O)NCC(=O)N[C@@H](CC(C)C)C(=O)[C@@]1(C)CO1 | – | IC50 [1]: Not Active |
| CCCC[C@H](NC(=O)[C@H](Cc1ccccc1)NC(=O)[C@H](CC(C)C)NC(=O)[C@H](CCc1ccccc1)NC(=O)CN1CCOCC1)C(=O)[C@@]1(C)CO1 | 52.2 nM | – |
| Cc1cc(C(=O)N[C@@H](CCc2ccccc2)C(=O)N[C@@H](Cc2ccccn2)C(=O)N[C@@H](Cc2ccccc2)C(=O)N[C@@H](CC(C)C)C(=O)[C@@]2(C)CO2)no1 | – | IC50 [1]: Not Active |
